The text below walks through data of ChEMBL document CHEMBL2146464, “Structure-activity relationship study of nitrosopyrimidines acting as antifungal agents” (Bioorg Med Chem, 2012).

What all share (assay type): functional
For experiment [1], the system named is Trichophyton mentagrophytes. Description: Antifungal activity against Trichophyton mentagrophytes ATCC 9972 by NCCLS broth microdilution method. The settings on record: read-out: MIC100. The procedure, abridged: (§1)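 MIC by broth microdilution per NCCLS M27-A3/M38-A2 in RPMI-1640 buffered to pH 7.0 with MOPS. Twofold dilutions from 250–0.98 µg/mL, final DMSO ≤1%. Inoculum 1–5 × 10³ CFU/mL. Incubated in a moist dark chamber, 30 °C for Aspergillus and 28–30 °C for dermatophytes. Read visually when control growth allowed. Endpoint is the lowest concentration giving total inhibition of visible growth (MIC100).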

For the next experiment, the system named is Trichophyton rubrum. Description: Antifungal activity against Trichophyton rubrum CCC 110 by NCCLS broth microdilution method. The settings on record: read-out: MIC100. The procedure, abridged: as §1
The subject of experiment [2] is Candida tropicalis. Kind of experiment: Antifungal activity against Candida tropicalis after 48 hrs by NCCLS broth microdilution method. The settings on record: read-out: MIC100. The procedure, abridged: (§2)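 Yeast MIC by NCCLS M27-A3 broth microdilution in RPMI-1640 buffered to pH 7.0 with MOPS. Twofold dilutions of 250–0.98 µg/mL, final DMSO ≤1%. Inoculum 1–5 × 10³ CFU/mL. Incubated at 30 °C in a moist dark chamber. Read visually at 48 h. MIC100 is the lowest concentration with no visible growth versus drug-free control.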

Experiment [3] relates to Cryptococcus neoformans. Description: Antifungal activity against Cryptococcus neoformans ATCC 32264 after 48 hrs by NCCLS broth microdilution method. The settings on record: ATCC 32264, 48 h, read-out: MIC100. In a few lines: as §2
A further experiment has as its system Aspergillus niger. Kind of experiment: Antifungal activity against Aspergillus niger ATCC 9029 by NCCLS broth microdilution method. The settings on record: read-out: MIC100. In a few lines: as §1
Experiment [4] relates to Candida albicans. Kind of experiment: Antifungal activity against Candida albicans ATCC 10231 after 24 hrs by microplate reader analysis. The settings on record: ATCC 10231, 24 h. The procedure, abridged:
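96-well RPMI-1640 wells with compound at final 250–0.98 µg/mL (DMSO ≤1%). Inoculum 100 µL, 1–5 × 10³ CFU/mL, 200 µL final. Each well includes growth (DMSO, no compound) and sterility controls. % inhibition = 100 − (CTW−SCW)/(GCW−SCW) × 100, run in duplicate.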

In experiment [5] the test system is Cryptococcus neoformans. Kind of experiment: Antifungal activity against Cryptococcus neoformans ATCC 32264 after 48 hrs by microplate reader analysis. The settings on record: ATCC 32264, 48 h. In a few lines: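 Microplate growth-inhibition assay in RPMI-1640, compound at final 250–0.98 µg/mL (DMSO ≤1%). Inoculum 1–5 × 10³ CFU/mL. Sterility and DMSO growth controls included. Percent inhibition is computed from blank-corrected OD relative to the growth control, tested in duplicate.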

The next experiment relates to Aspergillus fumigatus. Kind of experiment: Antifungal activity against Aspergillus fumigatus ATCC 26934 by NCCLS broth microdilution method. The settings on record: read-out: MIC100. In a few lines:
as §1

The subject of experiment [6] is Candida albicans. Kind of experiment: Antifungal activity against Candida albicans ATCC 10231 after 48 hrs by NCCLS broth microdilution method. The settings on record: ATCC 10231, 48 h, read-out: MIC100. In a few lines:
as §2

Another experiment concerns Aspergillus flavus. Kind of experiment: Antifungal activity against Aspergillus flavus ATCC 9170 by NCCLS broth microdilution method. The settings on record: read-out: MIC100. The procedure, abridged:
as §1

Experiment [7] concerns Candida tropicalis. Kind of experiment: Antifungal activity against Candida tropicalis by microplate reader analysis.
The subject of another experiment is Nannizzia gypsea. Kind of experiment: Antifungal activity against Microsporum gypseum CCC 115 by NCCLS broth microdilution method. The settings on record: read-out: MIC100. The procedure, abridged: as §1

Values after ≈ are worked out from the molar mass of the structure shown.

For the compound `C[C@@H]1[C@H](O)[C@@H](C)/C=C/C=C/C=C/C=C/C=C/C=C/C=C/[C@H](O[C@@H]2O[C@H](C)[C@@H](O)[C@H](N)[C@@H]2O)C[C@@H]2O[C@](O)(C[C@@H](O)C[C@@H](O)[C@H](O)CC[C@@H](O)C[C@@H](O)CC(=O)O[C@H]1C)C[C@H](O)[C@H]2C(=O)O` [AMPHOTERICIN B], the MIC in experiment [1] was found to be 0.06 µg/mL (≈ 0.0649 µM); with Trichophyton rubrum it was 0.06 µg/mL (≈ 0.0649 µM); in the experiment with Candida tropicalis [2], 0.98 µg/mL (≈ 1.06 µM); in the experiment with Cryptococcus neoformans [3], 0.25 µg/mL (≈ 0.271 µM); with Aspergillus niger it was 0.49 µg/mL (≈ 0.53 µM); with Aspergillus fumigatus it was 0.49 µg/mL (≈ 0.53 µM). For the same compound, the figures for the MIC in the experiment on Candida albicans [6], in the experiment on Aspergillus flavus and with Nannizzia gypsea were 0.98 µg/mL (≈ 1.06 µM), 0.49 µg/mL (≈ 0.53 µM) and 0.12 µg/mL (≈ 0.13 µM), respectively. Further, the results for the MIC50 with Candida albicans [4], in the experiment with Cryptococcus neoformans [5] and in the experiment with Candida tropicalis [7] were 0.49 µg/mL (≈ 0.53 µM), 0.98 µg/mL (≈ 1.06 µM) and 0.49 µg/mL (≈ 0.53 µM), respectively.
